Converted amounts (≈) assume the structure as drawn. The source made the active and inactive calls. The calls are words filed in the database; no cut-off is given here.

For experiment [1], the system named is Helicobacter pylori. Put plainly: Antibacterial activity against Helicobacter pylori 31A after 48 hrs by serial doubling dilution method. The experiment is classed as functional. The gist of the method: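 H. pylori strain 31 A (stomach ulcer isolate) in brain-heart infusion broth with 10% fetal bovine serum, grown in test tubes under 10% CO2, 5% O2 and 85% N2 at 37 °C. Serial doubling dilutions made in 10% aqueous DMSO and added as 10% of the medium, with 5% culture inoculum. Incubated 37 °C for 48 h. MIC taken as the lowest concentration with no visible growth.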

The subject of experiment [2] is Bacillus subtilis. Put plainly: Antibacterial activity against Bacillus subtilis ATCC 6633 at 625 ug/mL after 24 hrs by conventional well agar method. It counts as functional, organism-based.
Experiment [3] has as its system Micrococcus luteus. As to the kind of experiment: Antibacterial activity against Micrococcus luteus ATCC 9341 at 625 ug/mL after 24 hrs by conventional well agar method. The experiment is classed as functional, organism-based.
In experiment [4] the test system is Bacteroides fragilis. As to the kind of experiment: Antibacterial activity against Bacteroides fragilis ATCC 25285 at 625 ug/mL after 24 hrs by conventional well agar method. The experiment is classed as functional, organism-based.
For experiment [5], the system named is Escherichia coli. As to the kind of experiment: Antibacterial activity against Escherichia coli ATCC 10536 at 625 ug/mL after 24 hrs by conventional well agar method. It counts as functional, organism-based.
Experiment [6] relates to Pseudomonas aeruginosa. Put plainly: Antibacterial activity against Pseudomonas aeruginosa ATCC 9027 at 625 ug/mL after 24 hrs by conventional well agar method. The experiment is classed as functional, organism-based.
Experiment [7] concerns Candida albicans. Put plainly: Antifungal activity against Candida albicans ATCC 10231 at 625 ug/mL after 24 hrs by conventional well agar method. The experiment is classed as functional, organism-based.

In turn, `COc1cc2c(cc1OC)[C@]1(O)C(=O)c3ccc4c(c3O[C@@H]1CO2)C=CC(C)(C)O4` [TEPHROSIN] returned a minimal inhibitory concentration (MIC) in experiment [1] of 0.3 µg/mL (≈ 0.731 µM). Besides, the result in experiment [2], in experiment [3], in experiment [4], in experiment [5], in experiment [6] and in experiment [7] was inactive.

The compound `COc1cc2c(cc1OC)[C@@H]1C(=O)c3c(O)cc4c(c3O[C@@H]1CO2)C=CC(C)(C)O4` [TOXICAROL] showed an MIC in experiment [1] of 0.3 µg/mL (≈ 0.731 µM). Moreover, the outcome in experiment [2], in experiment [3], in experiment [4], in experiment [5], in experiment [6] and in experiment [7] was inactive.

Regarding `C=C(C)[C@H]1Cc2c(ccc3c(=O)c4c(oc23)COc2cc(OC)c(OC)cc2-4)O1` [DEHYDROROTENONE], in experiment [1], the minimum inhibitory concentration (MIC) was found to be 9.8 µg/mL (≈ 25 µM). Besides, the result in experiment [2], in experiment [3], in experiment [4], in experiment [5], in experiment [6] and in experiment [7] was inactive.

The compound `COc1cc2c(cc1OC)[C@]1(O)C(=O)c3ccc4c(c3O[C@@H]1CO2)[C@H](O)[C@@H](O)C(C)(C)O4` displayed an MIC in experiment [1] greater than 88 µg/mL. For the same compound, the outcome in experiment [2], in experiment [3], in experiment [4], in experiment [5], in experiment [6] and in experiment [7] was inactive.

As to `COc1cc2c(cc1OC)[C@@H]1C(=O)c3ccc4c(c3O[C@@H]1CO2)C=CC(C)(C)O4` [DEGUELIN], the MIC in experiment [1] is 0.6 µg/mL (≈ 1.52 µM). In addition, the result in experiment [2], in experiment [3], in experiment [4], in experiment [5], in experiment [6] and in experiment [7] was inactive.

In turn, `CC[C@H]1OC(=O)[C@H](C)[C@@H](O[C@H]2C[C@@](C)(OC)[C@@H](O)[C@H](C)O2)[C@H](C)[C@@H](O[C@@H]2O[C@H](C)C[C@H](N(C)C)[C@H]2O)[C@](C)(OC)C[C@@H](C)C(=O)[C@H](C)[C@@H](O)[C@]1(C)O` [CLARITHROMYCIN] registered an MIC in experiment [1] of 0.05 µg/mL (≈ 0.0668 µM). The result in experiment [2], in experiment [3], in experiment [4], in experiment [5], in experiment [6] and in experiment [7] was inactive.

`COc1cc2c(cc1OC)Oc1c(oc3c4c(ccc3c1=O)OC(C)(C)C=C4)CO2` displayed an MIC in experiment [1] of 4 µg/mL (≈ 9.79 µM). Also, the outcome in experiment [2], in experiment [3], in experiment [4], in experiment [5], in experiment [6] and in experiment [7] was inactive.

On to `C=C(C)[C@H]1Cc2c(ccc3c2O[C@@H]2COc4cc(OC)c(OC)cc4[C@@H]2C3=O)O1` [ROTENONE], for which, in experiment [1], the MIC came to 1.3 µg/mL (≈ 3.3 µM). The outcome in experiment [2], in experiment [3], in experiment [4], in experiment [5], in experiment [6] and in experiment [7] was inactive.

As for `C=C(C)[C@H]1Cc2c(ccc3c2O[C@@H]2COc4cc(OC)c(OC)cc4[C@]2(O)C3=O)O1` [ROTENOLONE], the MIC in experiment [1] came to 1.3 µg/mL (≈ 3.17 µM). Also, the result in experiment [2], in experiment [3], in experiment [4], in experiment [5], in experiment [6] and in experiment [7] was inactive.

`COc1cc2c(cc1OC)[C@@H]1C(=O)c3ccc4c(c3O[C@@H]1CO2)[C@H](O)[C@@H](O)C(C)(C)O4` [DERRISIN]: the MIC in experiment [1] is 85 µg/mL (≈ 198 µM). For the same compound, the result in experiment [2], in experiment [3], in experiment [4], in experiment [5], in experiment [6] and in experiment [7] was inactive.

For the compound `COc1cc2c(cc1OC)[C@@H]1C(=O)c3ccc4occc4c3O[C@@H]1CO2` [ELLIPTONE], it took 3 µg/mL (≈ 8.51 µM) to inhibit growth in experiment [1] (MIC). The outcome in experiment [2], in experiment [3], in experiment [4], in experiment [5], in experiment [6] and in experiment [7] was inactive.

`COc1cc2c(cc1OC)-c1c(oc3c4c(ccc3c1=O)OC(C)(C)C=C4)CO2` [DEHYDRODEGUELIN] showed an MIC in experiment [1] of 4 µg/mL (≈ 10.2 µM). Further, the outcome in experiment [2], in experiment [3], in experiment [4], in experiment [5], in experiment [6] and in experiment [7] was inactive.

What is called MIC is the least concentration at which growth counts as inhibited.

For the origin of these results see ChEMBL document CHEMBL1148130, “Derrisin, a new rotenoid from Derris malaccensis plain and anti-Helicobacter pylori activity of its related constituents” (2002).
